Measured values taken from ChEMBL document CHEMBL1136788, “A novel antibacterial 8-chloroquinolone with a distorted orientation of the N1-(5-amino-2,4-difluorophenyl) group” (2003).
Values after ≈ are worked out from the molar mass of the structure shown.

Columns and labels:
Type in all cases: functional
[1] = system: Escherichia coli; experiment: Tested for in vitro antibacterial activity against Escherichia coli W9523
How it was run: (§1)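 Agar dilution per NCCLS. Twofold serial dilutions (128–0.002 μg/mL) were made in Mueller Hinton medium. Plates were inoculated with about 10^4 organisms and incubated at 37 °C for 18 h. MIC was the lowest concentration giving no visible growth.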

[2] = In vitro antibacterial activity against Gram (-) bacteria
How it was run: (§2)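 Value is the geometric mean of MICs over a panel: 14 Gram (–) or 13 Gram (+) strains. MICs came from NCCLS agar dilution in Mueller Hinton medium (10% horse blood added for S. pneumoniae), with twofold dilutions from 128 to 0.002 μg/mL. Inoculum was about 10^4 organisms, at 37 °C for 18 h; endpoint was no visible growth.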

[3] = system: Staphylococcus aureus; experiment: Tested for in vitro antibacterial activity against methicillin resistant Staphylococcus aureus W9501
How it was run: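 Agar dilution per NCCLS standard method in Mueller Hinton medium; two-fold serial dilutions of test compound from 128 to 0.002 μg/mL. Plates inoculated with about 10^4 organisms, incubated 37 °C for 18 h. MIC read as lowest concentration giving no visible growth on the plate.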

[4] = system: Pseudomonas aeruginosa; experiment: Tested for in vitro antibacterial activity against Pseudomonas aeruginosa W348; how it was run: as §1
[5] = system: Streptococcus pneumoniae; experiment: Tested for in vitro antibacterial activity against Streptococcus pneumoniae W1466
How it was run: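 Agar dilution per NCCLS in Mueller Hinton medium supplemented with 10% horse blood. Twofold dilutions spanned 128–0.002 μg/mL. Inoculum was about 10^4 organisms, incubated at 37 °C for 18 h. MIC was the lowest concentration with no visible growth.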

[6] = Tested for in vitro antibacterial activity against Gram (+) bacteria; how it was run: as §2

Row | Structure (SMILES) | GM-MIC [2] | GM-MIC [6] | MIC [1] | MIC [3] | MIC [4] | MIC [5]
1 | NC1CN(c2c(F)cc3c(=O)c(C(=O)O)cn(-c4ccc(F)cc4F)c3c2Cl)C1 | 0.06 µg/mL | 0.13 µg/mL | 32 µg/mL (≈ 75.5 µM) | 8 µg/mL (≈ 18.9 µM) | 16 µg/mL (≈ 37.8 µM) | 0.03 µg/mL (≈ 0.0708 µM)
2 | Nc1cc(-n2cc(C(=O)O)c(=O)c3cc(F)c(N4CC[C@H](N)C4)nc32)ccc1F | 0.14 µg/mL | 0.45 µg/mL | – | – | – | –
3 | CN(C)C1CN(c2c(F)cc3c(=O)c(C(=O)O)cn(-c4cc(N)c(F)cc4F)c3c2Cl)C1 | 0.22 µg/mL | 0.12 µg/mL | – | – | – | –
4 | Nc1cc(-n2cc(C(=O)O)c(=O)c3cc(F)c(N4CC[C@H](N)C4)nc32)c(F)cc1F | 0.1 µg/mL | 0.26 µg/mL | – | – | – | –
5 | CNC1CN(c2c(F)cc3c(=O)c(C(=O)O)cn(-c4cc(N)c(F)cc4F)c3c2Cl)C1 | 0.04 µg/mL | 0.08 µg/mL | – | – | – | –
6 | Nc1cc(-n2cc(C(=O)O)c(=O)c3cc(F)c(N4CC[C@H](N)C4)c(F)c32)c(F)cc1F | 0.22 µg/mL | 0.34 µg/mL | – | – | – | –
7 | Nc1cc(-n2cc(C(=O)O)c(=O)c3cc(F)c(N4CC[C@H](N)C4)nc32)c(F)c(F)c1F | 1.81 µg/mL | 3.22 µg/mL | – | – | – | –
8 | Nc1cc(-n2cc(C(=O)O)c(=O)c3cc(F)c(N4CCNCC4)c(Cl)c32)c(F)cc1F | 0.52 µg/mL | 1.61 µg/mL | – | – | – | –
9 | Nc1cc(-n2cc(C(=O)O)c(=O)c3cc(F)c(N4CC(N)C4)nc32)c(F)cc1F | 0.15 µg/mL | 0.65 µg/mL | – | – | – | –
10 | Nc1cc(-n2cc(C(=O)O)c(=O)c3cc(F)c(N4CC(N)C4)c(Cl)c32)c(F)cc1F | 0.03 µg/mL | 0.07 µg/mL | 1 µg/mL (≈ 2.28 µM) | 1 µg/mL (≈ 2.28 µM) | 1 µg/mL (≈ 2.28 µM) | 0.008 µg/mL (≈ 0.0182 µM)
11 | Nc1cc(-n2cc(C(=O)O)c(=O)c3cc(F)c(N4CCNCC4)c(F)c32)c(F)cc1F | 0.39 µg/mL | 2.6 µg/mL | – | – | – | –
12 | O=C(O)c1cn(C2CC2)c2cc(N3CCNCC3)c(F)cc2c1=O [CIPROFLOXACIN] | 0.04 µg/mL | 0.99 µg/mL | 128 µg/mL (≈ 386 µM) | 128 µg/mL (≈ 386 µM) | – | 1 µg/mL (≈ 3.02 µM)
13 | N[C@@H]1[C@H]2CN(c3nc4c(cc3F)c(=O)c(C(=O)O)cn4-c3ccc(F)cc3F)C[C@@H]12 [TROVAFLOXACIN] | 0.3 µg/mL | 0.29 µg/mL | > 128 µg/mL | 128 µg/mL (≈ 307 µM) | 16 µg/mL (≈ 38.4 µM) | 0.25 µg/mL (≈ 0.6 µM)

More lines, main results first:

Row | GM-MIC [2] | GM-MIC [6] | Structure (SMILES) | MIC [1] | MIC [3] | MIC [4] | MIC [5]
14 | 0.32 µg/mL | 1.61 µg/mL | Nc1c(F)ccc(-n2cc(C(=O)O)c(=O)c3cc(F)c(N4CC[C@H](N)C4)nc32)c1F | – | – | – | –
15 | 0.03 µg/mL | 0.09 µg/mL | Cc1c(N2CC(N)C2)c(F)cc2c(=O)c(C(=O)O)cn(-c3cc(N)c(F)cc3F)c12 | – | – | – | –
16 | 0.12 µg/mL | 0.49 µg/mL | Nc1cc(-n2cc(C(=O)O)c(=O)c3cc(F)c(N4CC(N)C4)cc32)c(F)cc1F | – | – | – | –
17 | 0.08 µg/mL | 0.42 µg/mL | Nc1cc(-n2cc(C(=O)O)c(=O)c3cc(F)c(N4CC(N)C4)c(F)c32)c(F)cc1F | – | – | – | –
18 | 0.14 µg/mL | 0.22 µg/mL | Nc1cc(-n2cc(C(=O)O)c(=O)c3cc(F)c(N4CC[C@H](N)C4)cc32)c(F)cc1F | – | – | – | –
19 | 0.86 µg/mL | 1.99 µg/mL | Nc1ccc(F)c(-n2cc(C(=O)O)c(=O)c3cc(F)c(N4CC[C@H](N)C4)nc32)c1 | – | – | – | –
20 | 0.06 µg/mL | 0.1 µg/mL | CC1(N)CN(c2c(F)cc3c(=O)c(C(=O)O)cn(-c4cc(N)c(F)cc4F)c3c2Cl)C1 | – | – | – | –
21 | 0.15 µg/mL | 1.05 µg/mL | Nc1cc(-n2cc(C(=O)O)c(=O)c3cc(F)c(N4CCNCC4)cc32)c(F)cc1F | – | – | – | –
22 | 0.08 µg/mL | 0.12 µg/mL | CCNC1CN(c2c(F)cc3c(=O)c(C(=O)O)cn(-c4cc(N)c(F)cc4F)c3c2Cl)C1 | – | – | – | –
23 | 0.04 µg/mL | 0.07 µg/mL | Nc1cc(-n2cc(C(=O)O)c(=O)c3cc(F)c(N4CC(N)C4)c(Br)c32)c(F)cc1F | – | – | – | –
24 | 1.72 µg/mL | 5.81 µg/mL | Nc1cc(-n2cc(C(=O)O)c(=O)c3cc(F)c(N4CCNCC4)nc32)c(F)cc1F | – | – | – | –
25 | 1.21 µg/mL | 1.16 µg/mL | Nc1cc(-n2cc(C(=O)O)c(=O)c3cc(F)c(N4CC[C@H](N)C4)c(Cl)c32)c(F)cc1F | – | – | – | –
26 | 0.12 µg/mL | 0.44 µg/mL | NC1CCN(c2nc3c(cc2F)c(=O)c(C(=O)O)cn3-c2ccc(F)cc2F)C1 (configuration not stated) [TOSUFLOXACIN] | – | – | – | –
